Measurements taken from ChEMBL document CHEMBL4831543, “Design of Transmembrane Mimetic Structural Probes to Trap Different Stages of γ-Secretase-Substrate Interaction” (J Med Chem, 2021).
Activity calls are given as the source filed them. The rule behind the calls is not given here.

Columns and labels:
Gamma-secretase [1] = assay: Inhibition of gamma secretase (unknown origin) expressed in HEK293 cells assessed as reduction of A-beta40 levels using C100-FLAG as substrate incubated for 2 hrs by sandwich ELISA; assay type: cell-based, Homo sapiens
[2] = target: T1, Gamma-secretase (Homo sapiens) (UniProt Q96BI3+Q9NZ42+Q8WW43+P49768+Q92542+P49810); assay: Inhibition of TSA-Bpa-Bt labelling of gamma secretase (unknown origin) expressed in HEK293 cells at 10 uM preincubated for 1.5 hrs followed by irradiation for 30 mins by Western blot analysis; assay type: cell-based; conditions: time 2.0 hrs
Procedure, shortened: (§1)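 Purified γ-secretase, 2 nM, preincubated 30 min at 37 °C in assay buffer (50 mM HEPES pH 7.0, 150 mM NaCl, 0.025% DOPC, 0.1% DOPE, 0.25% CHAPSO). Biotinylated photoprobe added at 1 μM, with or without 10 μM competitor, for 1.5 h at 37 °C. UV 350 nm for 30 min on ice, streptavidin pull-down, six washes. Presenilin-1 NTF detected by western blot.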

[3] = target: T1, Gamma-secretase (Homo sapiens); assay: Inhibition of HPI-Bpa-Bt labelling of gamma secretase (unknown origin) expressed in HEK293 cells at 10 uM preincubated for 1.5 hrs followed by irradiation for 30 mins by Western blot analysis; assay type: cell-based; conditions: time 2.0 hrs; procedure, shortened: as §1
[4] = target: T1, Gamma-secretase (Homo sapiens); assay: Competitive inhibition of TSA 1 binding to gamma secretase (unknown origin); assay type: protein-complex assay
Procedure, shortened: (§2)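 Cross-competition kinetics using the standard activity assay. Purified γ-secretase from suspension HEK293 cells, expressed from a tetracistronic vector, in detergent-lipid buffer (HEPES pH 7.0, DOPC, DOPE, CHAPSO). Varying concentrations of two inhibitors titrated against each other, with C100Flag held at 0.50 μM. Aβ40 measured by sandwich ELISA. Data plotted as reciprocal plots and fit to a two-inhibitor equation.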

[5] = target: T1, Gamma-secretase (Homo sapiens); assay: Competitive inhibition of HPI 2 binding to gamma secretase (unknown origin); assay type: protein-complex assay; procedure, shortened: as §2
Gamma-secretase [6] = assay: Noncompetitive inhibition of gamma secretase (unknown origin) expressed in HEK293 cells assessed as reduction of A-beta40 levels using varying level of C100-FLAG as substrate incubated for 2 hrs by double reciprocal plot analysis; assay type: cell-based, Homo sapiens
Procedure, shortened: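 1 nM purified γ-secretase from suspension HEK293 cells (tetracistronic pMLINK) in HEPES pH 7.0, NaCl, DOPC, DOPE, 0.25% CHAPSO. Preincubated 30 min at 37 °C, then given inhibitor in DMSO (2% final) with C100Flag at 0–4.5 μM. Reaction run 2 h at 37 °C; Aβ40 read by sandwich ELISA. Ki obtained by fitting to a noncompetitive inhibition equation.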

IC50 (Gamma-secretase [1]) | inhibition [2] | inhibition [3] | SMILES | other results
7.5 nM | – | – | CC[C@H](C)[C@H](NC(=O)[C@@H](NC(=O)[C@@H](NC(=O)C(C)(C)NC(=O)CNC(=O)[C@@H](NC(=O)OC(C)(C)C)C(C)C)C(C)C)C(C)C)C(=O)NC(C)(C)C(=O)N[C@H](C(=O)N[C@H](C(=O)NC(C)(C)C(=O)N[C@H](C(=O)N[C@@H](Cc1ccccc1)[C@H](O)CN(Cc1ccccc1)C(=O)N[C@@H](CC(C)C)C(=O)N[C@H](C(N)=O)C(C)C)C(C)C)C(C)C)[C@@H](C)O | –
3.2 nM | – | – | CC[C@H](C)[C@H](NC(=O)[C@@H](NC(=O)[C@@H](NC(=O)C(C)(C)NC(=O)CNC(=O)[C@@H](NC(=O)OC(C)(C)C)C(C)C)C(C)C)C(C)C)C(=O)NC(C)(C)C(=O)N[C@H](C(=O)N[C@H](C(=O)NC(C)(C)C(=O)NCCCCC(=O)N[C@H](C(=O)N[C@@H](Cc1ccccc1)[C@H](O)CN(Cc1ccccc1)C(=O)N[C@@H](CC(C)C)C(=O)N[C@H](C(N)=O)C(C)C)C(C)C)C(C)C)[C@@H](C)O | –
1.1 nM | – | – | CC[C@H](C)[C@H](NC(=O)[C@@H](NC(=O)[C@@H](NC(=O)C(C)(C)NC(=O)CNC(=O)[C@@H](NC(=O)OC(C)(C)C)C(C)C)C(C)C)C(C)C)C(=O)NC(C)(C)C(=O)N[C@H](C(=O)N[C@H](C(=O)NC(C)(C)C(=O)NCCCCCCCCC(=O)N[C@H](C(=O)N[C@@H](Cc1ccccc1)[C@H](O)CN(Cc1ccccc1)C(=O)N[C@@H](CC(C)C)C(=O)N[C@H](C(N)=O)C(C)C)C(C)C)C(C)C)[C@@H](C)O | –
0.87 nM | – | – | CC[C@H](C)[C@H](NC(=O)[C@@H](NC(=O)[C@@H](NC(=O)C(C)(C)NC(=O)CNC(=O)[C@@H](NC(=O)OC(C)(C)C)C(C)C)C(C)C)C(C)C)C(=O)NC(C)(C)C(=O)N[C@H](C(=O)N[C@H](C(=O)NC(C)(C)C(=O)NCCCCCCCCCCCC(=O)N[C@H](C(=O)N[C@@H](Cc1ccccc1)[C@H](O)CN(Cc1ccccc1)C(=O)N[C@@H](CC(C)C)C(=O)N[C@H](C(N)=O)C(C)C)C(C)C)C(C)C)[C@@H](C)O | –
6 nM | – | – | CC[C@H](C)[C@H](NC(=O)[C@@H](NC(=O)[C@@H](NC(=O)C(C)(C)NC(=O)CNC(=O)[C@@H](NC(=O)OC(C)(C)C)C(C)C)C(C)C)C(C)C)C(=O)NC(C)(C)C(=O)N[C@H](C(=O)N[C@H](C(=O)NC(C)(C)C(=O)NCCC(=O)N[C@H](C(=O)N[C@@H](Cc1ccccc1)[C@H](O)CN(Cc1ccccc1)C(=O)N[C@@H](CC(C)C)C(=O)N[C@H](C(N)=O)C(C)C)C(C)C)C(C)C)[C@@H](C)O | –
– | Active | Active | CC[C@H](C)[C@@H](NC(=O)[C@H](NC(=O)[C@H](NC(=O)C(C)(C)NC(=O)CNC(=O)[C@H](NC(=O)OC(C)(C)C)C(C)C)C(C)C)C(C)C)C(=O)NC(C)(C)C(=O)N[C@@H](C(=O)N[C@@H](C(=O)NC(C)(C)C(=O)NCCCCCCCCCCC(=O)N[C@H](C(=O)N[C@@H](Cc1ccccc1)[C@H](O)CN(Cc1ccccc1)C(=O)N[C@@H](CC(C)C)C(=O)N[C@H](C(N)=O)C(C)C)C(C)C)C(C)C)[C@@H](C)O | inhibition [4]: Active; inhibition [5]: Active
34.8 nM | – | – | CC[C@H](C)[C@H](NC(=O)[C@@H](NC(=O)[C@@H](NC(=O)C(C)(C)NC(=O)CNC(=O)[C@@H](NC(=O)OC(C)(C)C)C(C)C)C(C)C)C(C)C)C(=O)NC(C)(C)C(=O)N[C@H](C(=O)N[C@H](C(=O)NC(C)(C)C(=O)OC)C(C)C)[C@@H](C)O | –
1.5 nM | – | – | CC[C@H](C)[C@H](NC(=O)[C@@H](NC(=O)[C@@H](NC(=O)C(C)(C)NC(=O)CNC(=O)[C@@H](NC(=O)OC(C)(C)C)C(C)C)C(C)C)C(C)C)C(=O)NC(C)(C)C(=O)N[C@H](C(=O)N[C@H](C(=O)NC(C)(C)C(=O)NCCCCCCC(=O)N[C@H](C(=O)N[C@@H](Cc1ccccc1)[C@H](O)CN(Cc1ccccc1)C(=O)N[C@@H](CC(C)C)C(=O)N[C@H](C(N)=O)C(C)C)C(C)C)C(C)C)[C@@H](C)O | –
0.7 nM | – | – | CC[C@H](C)[C@H](NC(=O)[C@@H](NC(=O)[C@@H](NC(=O)C(C)(C)NC(=O)CNC(=O)[C@@H](NC(=O)OC(C)(C)C)C(C)C)C(C)C)C(C)C)C(=O)NC(C)(C)C(=O)N[C@H](C(=O)N[C@H](C(=O)NC(C)(C)C(=O)NCCCCCCCCCCC(=O)N[C@H](C(=O)N[C@@H](Cc1ccccc1)[C@H](O)CN(Cc1ccccc1)C(=O)N[C@@H](CC(C)C)C(=O)N[C@H](C(N)=O)C(C)C)C(C)C)C(C)C)[C@@H](C)O | Ki (Gamma-secretase [6]): 0.65 nM
– | inactive | Active | CC[C@H](C)[C@H](NC(=O)[C@@H](NC(=O)[C@@H](NC(=O)C(C)(C)NC(=O)CNC(=O)[C@@H](NC(=O)OC(C)(C)C)C(C)C)C(C)C)C(C)C)C(=O)NC(C)(C)C(=O)N[C@@H](Cc1ccccc1)C(=O)N[C@H](C(=O)NC(C)(C)C(=O)OC)C(C)C | inhibition [4]: inactive
– | Active | inactive | COC(=O)[C@@H](NC(=O)[C@H](CC(C)C)NC(=O)N(Cc1ccccc1)C[C@@H](O)[C@H](Cc1ccccc1)NC(=O)[C@@H](NC(=O)OC(C)(C)C)C(C)C)C(C)C | inhibition [5]: inactive

SMILES | IC50 (Gamma-secretase [1]) | inhibition [2] | inhibition [3] | other results
CC[C@H](C)C(NC(=O)[C@@H](NC(=O)C(C)(C)NC(=O)[C@@H](NC(=O)[C@H](Cc1ccccc1)NC(=O)C(C)(C)NC(=O)[C@@H](NC(=O)[C@@H](NC(=O)[C@@H](NC(=O)C(C)(C)NC(=O)CNC(=O)[C@@H](NC(=O)OC(C)(C)C)C(C)C)C(C)C)C(C)C)[C@@H](C)CC)C(C)C)C(C)C)C(=O)N[C@H](C(=O)N[C@H](C(=O)N[C@@H](Cc1ccccc1)[C@H](O)CN(Cc1ccccc1)C(=O)N[C@@H](CC(C)C)C(=O)N[C@H](C(N)=O)C(C)C)C(C)C)C(C)C (some centres not stated) | 58.9 nM | – | – | –
CC[C@H](C)[C@H](NC(=O)[C@@H](NC(=O)[C@@H](NC(=O)C(C)(C)NC(=O)CNC(=O)[C@@H](NC(=O)OC(C)(C)C)C(C)C)C(C)C)C(C)C)C(=O)NC(C)(C)C(=O)N[C@@H](Cc1ccccc1)C(=O)N[C@H](C(=O)NC(C)(C)C(=O)NCC(=O)NCC(=O)NCC(=O)N[C@H](C(=O)N[C@@H](Cc1ccccc1)[C@H](O)CN(Cc1ccccc1)C(=O)N[C@@H](CC(C)C)C(=O)N[C@H](C(N)=O)C(C)C)C(C)C)C(C)C | – | Active | Active | –
